Rad51 HR inh: blocks human Rad51 in homologous recombination; Q06609; hRad51 DNA strand exchange, fluorescence dequenching; inhibition, % at 10 µM; 0.085% of 200,000 active; AID 1385;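 active = inhibition above 40% at the single screening dose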
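System: human Rad51 nucleoprotein filaments preassembled on unlabelled ssDNA. Reagent: labelled 47-mer dsDNA for strand exchange. Schedule: 30-min compound preincubation and 15-min exchange, both room temperature. Measured by: FRET fluorescence dequenching, excitation 485 nm, emission 520 nm. Read-out: Fluorescence-based percent inhibition, control- and blank-normalised. Benchmarks: plate controls and plate blanks.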
CHT block: human CHT choline transport inhibition; Q9GZV3; CHT-expressing cells, membrane potential dye, choline response; stronger effect = lower value; B-score at 10 µM; 0.86% of 310,000 active;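 active = B-score over 3 SD under the library average, and starting fluorescence ratio not unusually high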;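 also: choline stimulus applied at its EC90 after an EC20 pre-addition; B-score computed on integrated fluorescence ratio after choline addition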
KCC2 mod: KCC2 (human) Cl- transport modulation. B-score of Tl+ flux slope (higher = more flux/activation; lower = inhibition) at 10 µM. 2.2% of 190,000 active. KCC2 cells, thallium flux FluoZin-2 fluorescence. Q9H2X9;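 active = thallium flux slope and its plate-corrected score both differing from the plate sample mean at a set confidence after two filtering rounds, in either direction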;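 also: slope of fluorescence scaled to starting intensity during 10 to 20 s after thallium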
Target sequence (Q9H2X9 whole entry, looked up): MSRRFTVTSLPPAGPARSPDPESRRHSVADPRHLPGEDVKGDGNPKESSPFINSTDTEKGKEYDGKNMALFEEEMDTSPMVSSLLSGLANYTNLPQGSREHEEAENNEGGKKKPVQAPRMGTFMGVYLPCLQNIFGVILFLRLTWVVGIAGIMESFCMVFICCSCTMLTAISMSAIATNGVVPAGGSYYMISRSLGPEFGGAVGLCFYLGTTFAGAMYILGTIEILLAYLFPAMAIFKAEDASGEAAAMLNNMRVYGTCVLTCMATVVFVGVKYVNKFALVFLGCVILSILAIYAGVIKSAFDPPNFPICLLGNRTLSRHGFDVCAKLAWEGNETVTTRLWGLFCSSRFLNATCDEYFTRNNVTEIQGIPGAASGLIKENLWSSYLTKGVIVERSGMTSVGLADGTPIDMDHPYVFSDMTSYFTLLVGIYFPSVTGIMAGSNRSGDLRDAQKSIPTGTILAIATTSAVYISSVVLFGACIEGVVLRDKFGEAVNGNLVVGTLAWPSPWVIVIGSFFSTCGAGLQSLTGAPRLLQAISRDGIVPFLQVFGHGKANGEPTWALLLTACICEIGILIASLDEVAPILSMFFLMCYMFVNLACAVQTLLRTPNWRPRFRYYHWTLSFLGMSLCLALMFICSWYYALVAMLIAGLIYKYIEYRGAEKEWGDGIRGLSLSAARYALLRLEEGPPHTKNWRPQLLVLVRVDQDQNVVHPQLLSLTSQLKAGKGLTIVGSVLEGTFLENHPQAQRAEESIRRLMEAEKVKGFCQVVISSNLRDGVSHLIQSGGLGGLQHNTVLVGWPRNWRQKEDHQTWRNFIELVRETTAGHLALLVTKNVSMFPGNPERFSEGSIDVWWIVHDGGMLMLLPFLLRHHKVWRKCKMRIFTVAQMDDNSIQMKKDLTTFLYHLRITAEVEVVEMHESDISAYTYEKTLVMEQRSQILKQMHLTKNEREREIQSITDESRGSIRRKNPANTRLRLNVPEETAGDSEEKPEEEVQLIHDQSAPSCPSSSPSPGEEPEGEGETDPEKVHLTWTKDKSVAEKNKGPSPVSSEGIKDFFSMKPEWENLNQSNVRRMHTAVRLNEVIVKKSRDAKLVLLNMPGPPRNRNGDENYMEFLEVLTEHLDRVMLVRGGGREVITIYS
CHT PAM: human CHT allosteric activation; Q9GZV3; B-score at 10 µM; AID 488977; CHT-expressing cells, membrane potential dye, choline EC20; stronger effect = higher value; LV-AA mutant CHT in HEK293 cells; 0.49% of 310,000 active;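 active = initial fluorescence not abnormally high and integrated response B-score, plate-corrected, over 3 SD above library mean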
CHT inh conf: human CHT inhibition, confirmatory screen; shares compounds with CHT block; CHT-expressing cells, choline membrane potential dye; LV-to-AA substituted CHT, HEK293 cells; CHT activity remaining % of control (stronger effect = lower value), % at 10 µM; 70% of 2,400 active; AID 493221;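 active = choline transporter activity left, mean of duplicates at 10 µM, below buffer-only control mean minus 3 SD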;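 also: depolarization triggered by choline at its EC90 following an EC20 pre-addition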
HEK293 MPD ctr: counter-screen for CHT inhibitors: effect in parental HEK293 cells. shares compounds with CHT block. membrane potential dye, choline response; active = decrease or increase beyond buffer ±3SD. membrane potential ratio readout (active if shifted either direction beyond buffer ±3SD; no single direction) at 10 µM. 4% of 2,400 active;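 also: parental cells lack the transporter so any hit is non-specific; ratio is peak minus trough fluorescence over baseline after EC90 choline challenge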
Large screens that a line does not name were inactive (follow-up assays come after a bar, where shown). Shown are actives, neighbours in structure and some others; about 2.6% of the full set was active somewhere.

O=Cc1ccccc1OCCOc1ccc([N+](=O)[O-])cc1	none
O=[N+]([O-])c1ccc(Nc2ccccc2O)c2nonc12	CHT block -5.9 (no result: Rad51 HR inh, KCC2 mod) | CHT inh conf 53% | HEK293 MPD ctr inactive
Cc1ccc(-n2[nH]c(C)c(/C=N/Nc3ccc([N+](=O)[O-])cc3[N+](=O)[O-])c2=O)cc1C	CHT block -8.4 | CHT inh conf 36% | HEK293 MPD ctr inactive
CCC(Sc1nc2cc(OC)c(OC)cc2c(=O)n1Cc1ccco1)C(=O)NCCOC (stereo unspecified)	none
O=C(CSc1nc(-c2ccccc2)cc(C(F)(F)F)n1)N1CCOCC1	CHT block -5.8 | CHT inh conf inactive | HEK293 MPD ctr inactive
O=c1c2cc(Br)ccc2nc(-c2cccc(C(F)(F)F)c2)n1O	CHT block -6, KCC2 mod 24 | CHT inh conf 39% | HEK293 MPD ctr inactive
COc1c(C)cc(C(=O)C2CCCN(Cc3c(C)n(C)n(-c4ccccc4)c3=O)C2)cc1C (stereo unspecified)	none (no result: Rad51 HR inh)
CCOC(=O)CN1C(=O)S/C(=C/c2ccc(O)c([N+](=O)[O-])c2)C1=O	CHT block -5.5 | CHT inh conf inactive | HEK293 MPD ctr inactive
NC(=S)N=Nc1c(O)[nH]c2ccccc12	none (no result: Rad51 HR inh)
CC(C)(C)c1csc(NC(=O)c2ccccc2O)n1	CHT block -6.8 (no result: Rad51 HR inh, KCC2 mod) | CHT inh conf inactive | HEK293 MPD ctr inactive
Cc1cc(/C=N/NC(=O)C(=O)NCc2ccccn2)c(C)n1-c1ccccc1	CHT block -7 | CHT inh conf 34% | HEK293 MPD ctr inactive
Cc1ccc(N=Nc2ccc(C)cc2NC(=O)Nc2ccccc2F)cc1	none
CCOC(=O)C1CCCN(CC(O)COCc2ccccc2OC)C1 (stereo unspecified)	none (no result: Rad51 HR inh, KCC2 mod)
COc1ccc(OC)c(Cc2nnc(CCC(=O)N3CCN(C4CCCC4)CC3)o2)c1	CHT block -8 (no result: Rad51 HR inh, KCC2 mod) | CHT inh conf 36% | HEK293 MPD ctr inactive
COCCNC(=S)N/N=C/c1c2ccccc2cc2ccccc12	none (no result: Rad51 HR inh, KCC2 mod)
O=C(Nc1ccc(Br)cc1)Nn1cnnc1	none (no result: Rad51 HR inh, KCC2 mod)
Cc1ccc(-n2c(C)cc(C3=NNC(=NC4CC4)SC3)c2C)cc1C	CHT block -6.3 | CHT inh conf inactive | HEK293 MPD ctr inactive
Cc1cccc(S(=O)(=O)Nc2nc3ccccc3nc2NCc2ccc3c(c2)OCO3)c1	none
C/C(Cc1ccccc1)=N\NC(=O)c1ccc(F)cc1	none
CSc1ccc(CNCCCSc2ncccn2)cc1	CHT block -5.6 (no result: Rad51 HR inh, KCC2 mod) | CHT inh conf inactive | HEK293 MPD ctr inactive
CN1CCN(C(=S)c2ccc(OCC(=O)Nc3cccc(C(F)(F)F)c3)cc2)CC1	CHT block -6.2 | CHT inh conf inactive | HEK293 MPD ctr inactive
O=C(CSc1nnc(-c2c[nH]c3ccccc23)o1)N1c2ccccc2CCc2ccccc21	none
O=C(NCN1CCOCC1)c1cnccn1	none (no result: Rad51 HR inh, KCC2 mod)
CCCCCCC(=O)N/N=C/c1ccc(Br)cc1	none (no result: Rad51 HR inh)
COc1ccc(OC)c(Nc2ccc(C(=O)O)cc2[N+](=O)[O-])c1	CHT block -6.7 | CHT inh conf inactive | HEK293 MPD ctr inactive
NC(=O)CCCn1c(C(=O)c2cc(Cl)c(N)c(Cl)c2)c2ccc(C(F)(F)F)cc2[n+]1[O-]	CHT block -10 (no result: Rad51 HR inh, KCC2 mod) | CHT inh conf -1.6% | HEK293 MPD ctr inactive
Cc1cc(C)c(C)c(S(=O)(=O)N2CCN(C(=O)C3CSC4(C)CCC(=O)N34)CC2)c1C (stereo unspecified)	none (no result: Rad51 HR inh, KCC2 mod)
COc1ccc(C(=O)C[n+]2cccc3cc(OC)ccc32)cc1	none (no result: Rad51 HR inh, KCC2 mod)
CCn1c(N2CCN(S(=O)(=O)c3ccc(OC)cc3)CC2)nc2ccccc21	CHT block -7.9 (no result: Rad51 HR inh, KCC2 mod) | CHT inh conf 71% | HEK293 MPD ctr inactive
OCC1OC(n2cnc3c(NC4CCCCC4)ncnc32)C(O)C1O (stereo unspecified)	CHT block -5.5 | CHT inh conf 41% | HEK293 MPD ctr inactive
COC(=O)CCCC1=CC2=C(c3ccccc3)C(=O)C(C)(OC(=O)C3CCCC3)C(=O)C2=CN1CCCCO (stereo unspecified)	none
Cc1ccccc1C(=O)O/N=C/c1c(N2CCOCC2)n(C)c2ccccc12	CHT block -16 | CHT inh conf 37% | HEK293 MPD ctr inactive
COc1ccccc1NC(=O)CCc1nc2sc3c(c2c(=O)[nH]1)CCCC3	none (no result: Rad51 HR inh, KCC2 mod)
CC(C)CC(=O)Nc1ccccc1N1CCN(C(=O)c2ccccc2)CC1	CHT block -5.1 (no result: Rad51 HR inh) | CHT inh conf inactive | HEK293 MPD ctr inactive
CCOc1cc(/C=C2\SC(=N)N(c3nccs3)C2=O)ccc1OCCN1CCOCC1	none (no result: Rad51 HR inh)
O=C1NC(=Nc2ccc(F)cc2)CS1	none
CC(=O)N(C)c1ccc(NC(=O)C(Sc2ccccc2)c2ccccc2)cc1 (stereo unspecified)	CHT block -5.5 | CHT inh conf 65% | HEK293 MPD ctr inactive
Cc1cc(C)n2nc(SCc3nnc(SCc4ccccc4)s3)nc2n1	CHT block -6.1 | CHT inh conf inactive | HEK293 MPD ctr inactive
COc1cc(NC(=O)CSc2ncnc3sc4c(c23)CCC(C)C4)c(C(=O)O)cc1OC (stereo unspecified)	CHT block -6.3 (no result: Rad51 HR inh, KCC2 mod) | CHT inh conf 70% | HEK293 MPD ctr inactive
N#CC1(NC(=O)COC(=O)c2cc(=O)[nH]c3ccccc23)CCCCC1	none (no result: Rad51 HR inh, KCC2 mod)
CCc1ccc(OC(C)C(=O)Nc2ccc(S(=O)(=O)Nc3nccs3)cc2)cc1 (stereo unspecified)	CHT block -5 (no result: Rad51 HR inh, KCC2 mod) | CHT inh conf 59% | HEK293 MPD ctr inactive
CCOC(=O)CSCC(=O)N1CCC(Cc2ccccc2)CC1	none (no result: Rad51 HR inh, KCC2 mod)
CCSc1nnc2n1C(C)(C)Cc1ccccc1-2	CHT block -5 (no result: Rad51 HR inh) | CHT inh conf 41% | HEK293 MPD ctr inactive
COc1ccc(N(Cc2nnc3n2CCCCC3)C(=O)Nc2ccccc2)cc1	none
Cc1ccccc1Nc1nc(N)nc(COC(=O)C(NC(=O)c2ccco2)C(C)C)n1 (stereo unspecified)	CHT block -6.2 (no result: KCC2 mod) | CHT inh conf inactive | HEK293 MPD ctr inactive
Cc1ccc(-c2csc3ncnc(-n4cnc5ccccc54)c23)cc1	CHT block -7.5 | CHT inh conf 24% | HEK293 MPD ctr inactive
Cc1oc2ccc(OCc3ccc(Cl)cc3)cc2c1C(=O)O	CHT block -5.1 (no result: Rad51 HR inh) | CHT inh conf inactive | HEK293 MPD ctr inactive
CC(C)n1cnc2c(N(C)c3cccc(Cl)c3)nc(N(CCO)CCO)nc21	CHT block -6.6 | CHT inh conf 52% | HEK293 MPD ctr inactive
CO/N=C(\Cn1ncc(N2CCCC2)c(Cl)c1=O)c1ccc(Cl)cc1	none (no result: Rad51 HR inh)
CC(NC(=O)CCN1C(=O)c2ccccc2C1=O)c1ccc2c(c1)CCCC2 (stereo unspecified)	CHT block -5.4 | CHT inh conf inactive | HEK293 MPD ctr inactive
Cc1ccc(S(=O)(=O)Nc2cccc(-n3cnnn3)c2)cc1	none (no result: Rad51 HR inh, KCC2 mod)
Cc1noc(C)c1CSc1nc2ccccc2n1CCc1ccccc1	CHT block -5 (no result: KCC2 mod) | CHT inh conf inactive | HEK293 MPD ctr inactive
Nc1ncnc2c1ncn2C1OC(CO)C(O)C1O (stereo unspecified)	CHT block -10 (no result: KCC2 mod) | CHT inh conf 37% | HEK293 MPD ctr inactive
CCCn1nnc(NC(=O)c2ccc3ccccc3c2)n1	none
CC(C)CS(=O)(=O)C1=NSC2=NC(=O)/C(=C\c3ccc(OC(=O)c4ccco4)cc3)C(=N)N21	CHT block -6.9 (no result: Rad51 HR inh, KCC2 mod) | CHT inh conf 65% | HEK293 MPD ctr inactive
